In ChEMBL document CHEMBL5724801, “EUbOPEN Chemogenomics Library - Multiplex” (2024):
“And” between values parts separate entries of the source, which are not always exact repeats. Equal values may be shown once.

System: U2OS
Assay: Multiplex assay against U2OS
Assay type: toxicity, cell-based
Conditions: human
Procedure, shortened: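 Cells stained live at seeding with Hoechst33342, BioTracker Green Microtubule Cytoskeleton Dye, MitoTracker Red and Annexin V Alexa Fluor 680 were imaged on a CQ1 microscope at 37°C and 5% CO2 after compound addition. Their classification by CellPathfinder machine-learning gating ran from Hoechst high-intensity objects versus normal cells, to healthy, pyknosed or fragmented nuclei among normal cells, to mitotic or apoptotic among pyknosed cells. Tubulin, mitochondrial-mass and membrane-permeability phenotypes are per cents of healthy-nucleus cells.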

[1] = 12 h, 1 µM, compound concentration 1 uM
[2] = 12 h, 10 µM, compound concentration 10 uM
[3] = 24 h, 1 µM, compound concentration 1 uM
[4] = 24 h, 10 µM, compound concentration 10 uM
[5] = 48 h, 1 µM, compound concentration 1 uM
[6] = 48 h, 10 µM, compound concentration 10 uM

COc1ccccc1N1CCN(C[C@@H](C(=O)NC(C)(C)C)c2ccccc2)CC1.Cl.Cl
Population Apoptotic (%) [1]: 73% and 66%
Population Fragmented Nuclei (%) [1]: 29% and 14%
Population Healthy Nuclei (%) [1]: 65% and 80%
Population Hoechst High Intensity Objects (%) [1]: 2% and 1%
Population Membrane Permeable-Phenotype (%) [1]: 5% and 7%
Population Mitochondria Different-Phenotype (%) [1]: 3% and 2%
Population Mitotic Cells (%) [1]: 26% and 33%
Population Normal (%) [1]: 97% and 98%
Population Pyknosed Nuclei (%) [1]: 5%
Population Tubulin-Different-Phenotype (%) [1]: 1% and 3%
Total Cell Count [1]: 281 and 114
Population Apoptotic (%) [2]: 46% and 50%
Population Fragmented Nuclei (%) [2]: 35% and 17%
Population Healthy Nuclei (%) [2]: 49% and 66%
Population Hoechst High Intensity Objects (%) [2]: 3% and 0%
Population Membrane Permeable-Phenotype (%) [2]: 41% and 49%
Population Mitochondria Different-Phenotype (%) [2]: 41% and 56%
Population Mitotic Cells (%) [2]: 53% and 50%
Population Normal (%) [2]: 96% and 99%
Population Pyknosed Nuclei (%) [2]: 14% and 15%
Population Tubulin-Different-Phenotype (%) [2]: 41% and 64%
Total Cell Count [2]: 226 and 102
Population Apoptotic (%) [3]: 68% and 80%
Population Fragmented Nuclei (%) [3]: 29% and 16%
Population Healthy Nuclei (%) [3]: 62% and 75%
Population Hoechst High Intensity Objects (%) [3]: 3%
Population Membrane Permeable-Phenotype (%) [3]: 7% and 5%
Population Mitochondria Different-Phenotype (%) [3]: 1% and 6%
Population Mitotic Cells (%) [3]: 32% and 20%
Population Normal (%) [3]: 96%
Population Pyknosed Nuclei (%) [3]: 8%
Population Tubulin-Different-Phenotype (%) [3]: 3% and 2%
Total Cell Count [3]: 320 and 129
Population Apoptotic (%) [4]: 61% and 70%
Population Fragmented Nuclei (%) [4]: 38% and 20%
Population Healthy Nuclei (%) [4]: 42% and 63%
Population Hoechst High Intensity Objects (%) [4]: 5%
Population Membrane Permeable-Phenotype (%) [4]: 20% and 39%
Population Mitochondria Different-Phenotype (%) [4]: 33% and 61%
Population Mitotic Cells (%) [4]: 38% and 29%
Population Normal (%) [4]: 94%
Population Pyknosed Nuclei (%) [4]: 18% and 15%
Population Tubulin-Different-Phenotype (%) [4]: 25% and 52%
Total Cell Count [4]: 235 and 113
Population Apoptotic (%) [5]: 78% and 83%
Population Fragmented Nuclei (%) [5]: 21% and 16%
Population Healthy Nuclei (%) [5]: 66% and 72%
Population Hoechst High Intensity Objects (%) [5]: 2% and 4%
Population Membrane Permeable-Phenotype (%) [5]: 5% and 7%
Population Mitochondria Different-Phenotype (%) [5]: 1% and 2%
Population Mitotic Cells (%) [5]: 22% and 16%
Population Normal (%) [5]: 97% and 95%
Population Pyknosed Nuclei (%) [5]: 11%
Population Tubulin-Different-Phenotype (%) [5]: 1% and 4%
Total Cell Count [5]: 452 and 162
Population Apoptotic (%) [6]: 58% and 96%
Population Fragmented Nuclei (%) [6]: 33% and 18%
Population Healthy Nuclei (%) [6]: 44% and 58%
Population Hoechst High Intensity Objects (%) [6]: 4% and 8%
Population Membrane Permeable-Phenotype (%) [6]: 28% and 43%
Population Mitochondria Different-Phenotype (%) [6]: 30% and 29%
Population Normal (%) [6]: 95% and 91%
Population Pyknosed Nuclei (%) [6]: 21% and 22%
Population Tubulin-Different-Phenotype (%) [6]: 21% and 35%
Total Cell Count [6]: 271 and 121

CC(C)(O)C(=O)N1CCN(c2ccc(C(F)(F)F)c(C3=C(c4c[nH]c5ccccc45)C(=O)NC3=O)c2)CC1
Population Apoptotic (%) [1]: 88% and 92%
Population Fragmented Nuclei (%) [1]: 29% and 14%
Population Healthy Nuclei (%) [1]: 63% and 75%
Population Hoechst High Intensity Objects (%) [1]: 3% and 1%
Population Membrane Permeable-Phenotype (%) [1]: 5% and 4%
Population Mitochondria Different-Phenotype (%) [1]: 2% and 4%
Population Mitotic Cells (%) [1]: 11% and 7%
Population Normal (%) [1]: 96% and 98%
Population Pyknosed Nuclei (%) [1]: 7% and 9%
Population Tubulin-Different-Phenotype (%) [1]: 3%
Total Cell Count [1]: 238 and 134
Population Apoptotic (%) [2]: 76% and 50%
Population Healthy Nuclei (%) [2]: 46% and 77%
Population Hoechst High Intensity Objects (%) [2]: 6% and 1%
Population Membrane Permeable-Phenotype (%) [2]: 39% and 14%
Population Mitochondria Different-Phenotype (%) [2]: 23% and 14%
Population Mitotic Cells (%) [2]: 24% and 50%
Population Normal (%) [2]: 93% and 98%
Population Pyknosed Nuclei (%) [2]: 16%
Population Tubulin-Different-Phenotype (%) [2]: 30% and 15%
Total Cell Count [2]: 166 and 148
Population Apoptotic (%) [3]: 89% and 82%
Population Fragmented Nuclei (%) [3]: 27% and 22%
Population Healthy Nuclei (%) [3]: 61% and 67%
Population Hoechst High Intensity Objects (%) [3]: 3% and 0%
Population Membrane Permeable-Phenotype (%) [3]: 7% and 4%
Population Mitochondria Different-Phenotype (%) [3]: 3% and 2%
Population Mitotic Cells (%) [3]: 10% and 17%
Population Normal (%) [3]: 96% and 100%
Population Pyknosed Nuclei (%) [3]: 11% and 9%
Population Tubulin-Different-Phenotype (%) [3]: 5% and 2%
Total Cell Count [3]: 263 and 172
Population Apoptotic (%) [4]: 87% and 70%
Population Fragmented Nuclei (%) [4]: 48% and 16%
Population Healthy Nuclei (%) [4]: 27% and 53%
Population Hoechst High Intensity Objects (%) [4]: 6% and 2%
Population Membrane Permeable-Phenotype (%) [4]: 11% and 15%
Population Mitochondria Different-Phenotype (%) [4]: 34% and 24%
Population Mitotic Cells (%) [4]: 12% and 29%
Population Normal (%) [4]: 93% and 97%
Population Pyknosed Nuclei (%) [4]: 24% and 29%
Population Tubulin-Different-Phenotype (%) [4]: 15% and 11%
Total Cell Count [4]: 172 and 152
Population Apoptotic (%) [5]: 95% and 85%
Population Fragmented Nuclei (%) [5]: 21% and 17%
Population Healthy Nuclei (%) [5]: 65% and 73%
Population Hoechst High Intensity Objects (%) [5]: 3% and 1%
Population Membrane Permeable-Phenotype (%) [5]: 6% and 7%
Population Mitochondria Different-Phenotype (%) [5]: 4% and 3%
Population Mitotic Cells (%) [5]: 4% and 14%
Population Normal (%) [5]: 96% and 98%
Population Pyknosed Nuclei (%) [5]: 12% and 9%
Population Tubulin-Different-Phenotype (%) [5]: 5% and 2%
Total Cell Count [5]: 377 and 233
Population Apoptotic (%) [6]: 95% and 96%
Population Fragmented Nuclei (%) [6]: 57% and 31%
Population Healthy Nuclei (%) [6]: 11% and 27%
Population Hoechst High Intensity Objects (%) [6]: 14% and 7%
Population Membrane Permeable-Phenotype (%) [6]: 27% and 17%
Population Mitochondria Different-Phenotype (%) [6]: 16% and 14%
Population Mitotic Cells (%) [6]: 4% and 3%
Population Normal (%) [6]: 85% and 92%
Population Pyknosed Nuclei (%) [6]: 30% and 41%
Population Tubulin-Different-Phenotype (%) [6]: 11% and 17%
Total Cell Count [6]: 177 and 163
